In test [1] the test system is Pseudomonas aeruginosa. Kind of test: Minimum inhibitory concentration against Pseudomonas aeruginosa IAI measured in succinate (SC) liquid media. The test is classed as functional.
Test [2] has as its system Pseudomonas aeruginosa. Kind of test: Minimum inhibitory concentration against Pseudomonas aeruginosa ATCC 15692 measured in succinate (SC) solid media. In kind it is functional.
In test [3] the test system is Pseudomonas aeruginosa. Kind of test: Minimum inhibitory concentration against Pseudomonas aeruginosa ATCC 15692 measured in Muller-Hinton (MH) solid media. In kind it is functional.
Test [4] relates to Pseudomonas aeruginosa. Kind of test: Minimum inhibitory concentration against Pseudomonas aeruginosa ATCC 15692 measured in succinate (SC) liquid media. In kind it is functional.
Test [5] has as its system Pseudomonas aeruginosa. Kind of test: Minimum inhibitory concentration against Pseudomonas aeruginosa K690, measured in succinate (SC) solid media. In kind it is functional.
In test [6] the test system is Pseudomonas aeruginosa. Briefly: Minimum inhibitory concentration against Pseudomonas aeruginosa ATCC 15692 measured in Muller-Hinton (MH) liquid media. The test is classed as functional. In short, it runs like this: (§1)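 Broth microdilution in Müller-Hinton medium, highest final concentration generally 64 µg/mL, final inoculum 10^6 cells/mL, 18 h at 37 °C. […] Adducts expressed as µg/mL quinolone equivalents.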

Test [7] deals with Pseudomonas aeruginosa. Kind of test: Minimum inhibitory concentration against Pseudomonas aeruginosa IAI, measured in Muller-Hinton (MH) solid media. The test is classed as functional.
Test [8] concerns Pseudomonas aeruginosa. Kind of test: Minimum inhibitory concentration against Pseudomonas aeruginosa ATCC 27853 measured in succinate (SC) solid media. In kind it is functional.
Test [9] has as its system Pseudomonas aeruginosa. Kind of test: Minimum inhibitory concentration against Pseudomonas aeruginosa K690, measured in Muller-Hinton (MH) solid media. The test is classed as functional.
Test [10] deals with Pseudomonas aeruginosa. Kind of test: Minimum inhibitory concentration against Pseudomonas aeruginosa ATCC 27853 measured in Muller-Hinton (MH) liquid media. In kind it is functional.
The subject of test [11] is Pseudomonas aeruginosa. Briefly: Minimum inhibitory concentration against Pseudomonas aeruginosa IAI, measured in Muller-Hinton (MH) liquid media. The test is classed as functional. In short, it runs like this:
as §1

For test [12], the system named is Pseudomonas aeruginosa. Briefly: Minimum inhibitory concentration against Pseudomonas aeruginosa IAI measured in succinate (SC) solid media. The test is classed as functional.
The test system of test [13] is Pseudomonas aeruginosa. Kind of test: Minimum inhibitory concentration against Pseudomonas aeruginosa ATCC 27853 measured in Muller-Hinton (MH) solid media. The test is classed as functional.
Test [14] concerns Pseudomonas aeruginosa. Briefly: Minimum inhibitory concentration against Pseudomonas aeruginosa ATCC 27853 measured in succinate (SC) liquid media. The test is classed as functional.
Test [15] can be described thus: Minimum effective dose required for the inhibition of Escherichia coli gyrase.

≈ marks a conversion by molar mass, not a printed value.

`CCn1cc(C(=O)O)c(=O)c2cc(F)c(N3CCN(C(=O)OCOC(=O)CCC(=O)NCCNC(=O)CCC(=O)Nc4cc5cc(O)c(O)cc5[n+]5c4NCC[C@H]5C(=O)N[C@H](CO)C(=O)N[C@@H](CCCN=C(N)N)C(=O)N[C@H](CO)C(=O)N[C@@](C)(CCCN(O)C=O)C(=O)N[C@H]4CCCCNC(=O)[C@H]([C@@H](C)O)NC(=O)[C@H]([C@@H](C)O)NC(=O)[C@H](CCCN(O)C=O)NC4=O)CC3)cc21`: the MIC was 0.5 µg/mL in [1]; 2 µg/mL in test [2]; 2 µg/mL in [3]; 0.5 µg/mL in [4]; 16 µg/mL in [5]; 2 µg/mL in [6]. Besides, the MIC in test [7] is 4 µg/mL; in test [8] it was 8 µg/mL; in test [9], 16 µg/mL; in test [10] it was 16 µg/mL; in test [11] it was 4 µg/mL; in [12] it was 2 µg/mL. In addition, the MIC in test [13] stood at 16 µg/mL; in [14], 8 µg/mL.

In the case of `C[C@H](O)[C@@H]1NC(=O)[C@H](CCCN(O)C=O)NC(=O)[C@@H](NC(=O)[C@](C)(CCCN(O)C=O)NC(=O)[C@@H](CO)NC(=O)[C@H](CCCN=C(N)N)NC(=O)[C@H](CO)NC(=O)[C@@H]2CCNc3c(NC(=O)CCC(=O)NCCNC(=O)CCC(=O)N4CCN(c5cc6nc7c(cc6cc5F)c(=O)c(C(=O)O)cn7C)CC4)cc4cc(O)c(O)cc4[n+]32)CCCCNC(=O)[C@@H]([C@H](C)O)NC1=O`, the MED in [15] stood at 25 µg/mL.

With `Cn1cc(C(=O)O)c(=O)c2cc3cc(F)c(N4CCNCC4)cc3nc21`, the MIC in test [1] was found to be 32 µg/mL (≈ 89.8 µM); in [2], 4 µg/mL (≈ 11.2 µM); in test [3], 8 µg/mL (≈ 22.4 µM); in test [4] it was 64 µg/mL (≈ 180 µM); in test [5], 16 µg/mL (≈ 44.9 µM); in test [6] it was 16 µg/mL (≈ 44.9 µM). In addition, the MIC in [7] was determined as 16 µg/mL (≈ 44.9 µM); in [8] it was 8 µg/mL (≈ 22.4 µM); in test [9] it was 32 µg/mL (≈ 89.8 µM); in test [10], 32 µg/mL (≈ 89.8 µM); in test [11], 16 µg/mL (≈ 44.9 µM); in [12], 16 µg/mL (≈ 44.9 µM). Also, the MIC was 16 µg/mL (≈ 44.9 µM) in test [13] and more than 64 µg/mL in test [14]. Moreover, in test [15], the MED was determined as 4 µg/mL.

Consider `C[C@H](O)[C@@H]1NC(=O)[C@H](CCCN(O)C=O)NC(=O)[C@@H](NC(=O)[C@](C)(CCCN(O)C=O)NC(=O)[C@@H](CO)NC(=O)[C@H](CCCN=C(N)N)NC(=O)[C@@H](CO)NC(=O)[C@@H]2CCNc3c(NC(=O)CCC(=O)NCCNC(=O)CCC(=O)OCOC(=O)N4CCN(c5cc6nc7c(cc6cc5F)c(=O)c(C(=O)O)cn7C)CC4)cc4cc(O)c(O)cc4[n+]32)CCCCNC(=O)[C@@H]([C@H](C)O)NC1=O`, for which the MED in test [15] worked out at 25 µg/mL.

In the case of `CCn1cc(C(=O)O)c(=O)c2cc(F)c(N3CCN(C(=O)CCC(=O)NCCNC(=O)CCC(=O)Nc4cc5cc(O)c(O)cc5[n+]5c4NCC[C@H]5C(=O)N[C@H](CO)C(=O)N[C@@H](CCCN=C(N)N)C(=O)N[C@H](CO)C(=O)N[C@@](C)(CCCN(O)C=O)C(=O)N[C@H]4CCCCNC(=O)[C@H]([C@@H](C)O)NC(=O)[C@H]([C@@H](C)O)NC(=O)[C@H](CCCN(O)C=O)NC4=O)CC3)cc21`, the MIC in test [2] stood at 2 µg/mL; in test [3], 8 µg/mL; in [5] it was 8 µg/mL; in test [7] it was 32 µg/mL; in [8] it was 8 µg/mL; in test [9] it was 32 µg/mL. For the same compound, the figures for the MIC in [12] and in [13] were 4 µg/mL and more than 64 µg/mL, respectively.

On to `C[C@@H](O)[C@@H]1NC(=O)[C@H](CCCN(O)C=O)NC(=O)[C@@H](NC(=O)[C@](C)(CCCN(O)C=O)NC(=O)[C@@H](CO)NC(=O)[C@H](CCCN=C(N)N)NC(=O)[C@@H](CO)NC(=O)[C@@H]2CCNc3c(NC(=O)CCC(=O)NCCNC(=O)CCC(=O)OCOC(=O)N4CCN(c5cc6nc7c(cc6cc5F)c(=O)c(C(=O)O)cn7C)CC4)cc4cc(O)c(O)cc4[n+]32)CCCCNC(=O)[C@H]([C@@H](C)O)NC1=O` [BENZONAPHTHYRIDONE BPL ADDUCT], for which the MIC in test [1] was found to be 2 µg/mL; in test [2], 1 µg/mL; in [3] it was 8 µg/mL; in [4], 2 µg/mL; in test [5] it was 8 µg/mL; in [6], 4 µg/mL. Also, the MIC came out at 16 µg/mL in test [7]; 4 µg/mL in test [8]; 32 µg/mL in test [9]; 32 µg/mL in test [10]; 8 µg/mL in test [11]; 1 µg/mL in test [12]. For the same compound, the MIC is 64 µg/mL in test [13] and 32 µg/mL in [14].

As to `CCn1cc(C(=O)O)c(=O)c2cc(F)c(N3CCNCC3)cc21` [NORFLOXACIN], the MIC in [1] amounted to 0.25 µg/mL (≈ 0.783 µM); in [2] it was 0.06 µg/mL (≈ 0.188 µM); in test [3], 0.25 µg/mL (≈ 0.783 µM); in test [4], 0.25 µg/mL (≈ 0.783 µM); in [5], 4 µg/mL (≈ 12.5 µM); in test [6], 1 µg/mL (≈ 3.13 µM). Also, the MIC in test [7] came out at 1 µg/mL (≈ 3.13 µM); in [8], 0.25 µg/mL (≈ 0.783 µM); in test [9], 8 µg/mL (≈ 25.1 µM); in test [10], 4 µg/mL (≈ 12.5 µM); in test [11], 1 µg/mL (≈ 3.13 µM); in test [12], 0.03 µg/mL (≈ 0.0939 µM). Also, the MIC in test [13] and in test [14] was 2 µg/mL (≈ 6.26 µM) throughout.

In [15], `CCn1cc(C(=O)O)c(=O)c2cc(F)c(N3CCN(C(=O)OCOC(=O)CCC(=O)NCCNC(=O)CCC(=O)Nc4cc5cc(O)c(O)cc5[n+]5c4NCC[C@H]5C(=O)N[C@@H](CO)C(=O)N[C@@H](CCCN=C(N)N)C(=O)N[C@H](CO)C(=O)N[C@@](C)(CCCN(O)C=O)C(=O)N[C@H]4CCCCNC(=O)[C@@H]([C@H](C)O)NC(=O)[C@H]([C@H](C)O)NC(=O)[C@H](CCCN(O)C=O)NC4=O)CC3)cc21` had an MED of 50 µg/mL.

`CCn1cc(C(=O)O)c(=O)c2cc(F)c(N3CCN(C(=O)CCC(=O)NCCNC(=O)CCC(=O)Nc4cc5cc(O)c(O)cc5[n+]5c4NCC[C@H]5C(=O)N[C@@H](CO)C(=O)N[C@@H](CCCN=C(N)N)C(=O)N[C@H](CO)C(=O)N[C@@](C)(CCCN(O)C=O)C(=O)N[C@H]4CCCCNC(=O)[C@@H]([C@H](C)O)NC(=O)[C@H]([C@H](C)O)NC(=O)[C@H](CCCN(O)C=O)NC4=O)CC3)cc21` returned an MED in test [15] of 50 µg/mL.

For the compound `C[C@@H](O)[C@@H]1NC(=O)[C@H](CCCN(O)C=O)NC(=O)[C@@H](NC(=O)[C@](C)(CCCN(O)C=O)NC(=O)[C@@H](CO)NC(=O)[C@H](CCCN=C(N)N)NC(=O)[C@@H](CO)NC(=O)[C@@H]2CCNc3c(NC(=O)CCC(=O)NCCNC(=O)CCC(=O)N4CCN(c5cc6nc7c(cc6cc5F)c(=O)c(C(=O)O)cn7C)CC4)cc4cc(O)c(O)cc4[n+]32)CCCCNC(=O)[C@H]([C@@H](C)O)NC1=O`, the MIC in test [2] was 8 µg/mL; in [3], 16 µg/mL; in test [5] it was 4 µg/mL; in [7], 32 µg/mL; in test [8], 8 µg/mL; in test [9] it was 64 µg/mL. The MIC in [12] was 8 µg/mL; in test [13], more than 64 µg/mL.

Usually MIC stands for the lowest concentration found to suppress growth.

Source of the values: ChEMBL document CHEMBL1134513, “Synthesis and activities of pyoverdin-quinolone adducts: a prospective approach to a specific Therapy against Pseudomonas aeruginosa” (2001).
